Measured values taken from ChEMBL document CHEMBL1132197, “Stereospecific synthesis, structure-activity relationship, and oral bioavailability of tetrahydropyrimidin-2-one HIV protease inhibitors” (J Med Chem, 1999).
Each block holds one compound with its values, some of them ahead of it.

Key:
[1] = tested on: MT2; experiment: Antiviral activity by measuring its effect on the accumulation of viral RNA transcripts on infection of MT-2 cells with HIV-1 RF.; assay type: functional; conditions: Homo sapiens
How it was run: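 Viral RNA transcript accumulation read 3 days after HIV-1 RF infection of MT-2 cells. IC90 is the concentration cutting viral RNA by 90% versus an untreated infected culture. TC50 came from MTT dye reduction in uninfected MT-2 cultures grown 3 days with compound.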

[2] = target: Human immunodeficiency virus type 1 protease (Human immunodeficiency virus 1, UniProt Q72874); experiment: Inhibition constant of HIV protease inhibitors
How it was run: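 HIV protease (HIVPR) inhibition constant was determined by monitoring cleavage of a fluorescent peptide substrate, with products separated and quantified by HPLC.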

[3] = The maximum plasma concentration (Cmax) is the observed peak plasma concentration after an oral dose on rat.; assay type: ADME, organism-based; design: route oral
How it was run: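 Rats dosed orally in groups at 10 mg/kg, in a formulation of propylene glycol, poly(ethylene glycol) 400 and water. Cmax is the observed peak plasma concentration after the oral dose.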

SMILES: O=C(Nc1nccs1)c1cccc(CN2C(=O)N(Cc3cccc(C(=O)Nc4nccs4)c3)[C@H](Cc3ccccc3)[C@H](O)[C@H]2CCc2ccccc2)c1
IC90 [1]: 31 nM
Ki [2]: 0.03 nM

SMILES: N#Cc1cccc(CN2C(=O)N3C(Cc4ccccc4)[C@@H]3[C@@H](O)[C@H]2Cc2ccccc2)c1 (some centres undefined)
Ki [2]: 2400 nM

SMILES: O=C1N(CC2CC2)[C@H]([C@@H](O)Cc2ccccc2)[C@@H](O)[C@@H](Cc2ccccc2)N1CC1CC1
Ki [2]: 410 nM

SMILES: [N-]=[N+]=N[C@@H](Cc1ccccc1)[C@@H]1[C@@H](O)[C@@H](Cc2ccccc2)N(Cc2ccc3ccccc3c2)C(=O)N1Cc1ccc2ccccc2c1
Ki [2]: 330 nM

SMILES: NC(=O)c1cccc(CN2C(=O)N(Cc3cccc(N)c3)[C@H](Cc3ccccc3)[C@H](O)[C@H]2CCc2ccccc2)c1
IC90 [1]: 24 nM
Ki [2]: 0.06 nM

IC90 [1]: 1600 nM
SMILES: N#Cc1cccc(CN2C(=O)N(Cc3cccc(C#N)c3)[C@H](Cc3ccccc3)[C@H](O)[C@H]2CCc2ccccc2)c1

SMILES: NC(=O)c1cc(CN2C(=O)N[C@H](CCc3ccccc3)[C@@H](O)[C@H]2Cc2ccccc2)ccc1F
Ki [2]: 14 nM

SMILES: Cc1ccc(NC(=O)c2cccc(CN3C(=O)N(Cc4cccc(C(=O)Nc5ccc(C)cn5)c4)[C@H](Cc4ccccc4)[C@H](O)[C@H]3CCc3ccccc3)c2)nc1
IC90 [1]: 26 nM
Ki [2]: 0.08 nM

IC90 [1]: 115 nM
Cmax [3]: 120 nM
SMILES: O=C1N(Cc2cccc(O)c2)[C@H](CCc2ccccc2)[C@@H](O)[C@@H](Cc2ccccc2)N1Cc1cccc(O)c1

Cmax [3]: 70 nM
SMILES: O=C1N(Cc2cccc(-c3cc[nH]n3)c2)[C@H](Cc2ccccc2)[C@H](O)[C@@H](O)[C@@H](Cc2ccccc2)N1Cc1cccc(-c2cc[nH]n2)c1

SMILES: NC(=O)c1cccc(CN2C(=O)N(Cc3cccc(C(N)=O)c3)[C@H](Cc3ccc(F)cc3)[C@H](O)[C@H]2CCc2ccc(F)cc2)c1
IC90 [1]: 35 nM
Ki [2]: 0.31 nM

SMILES: N#Cc1cc(CN2C(=O)N(Cc3ccccc3)[C@H](Cc3ccccc3)[C@H](O)[C@H]2CCc2ccccc2)ccc1F
Ki [2]: 33 nM

SMILES: N=C(NO)c1cccc(CN2C(=O)N(Cc3cccc(C(=N)NO)c3)[C@H](Cc3ccc(F)cc3)[C@H](O)[C@H]2CCc2ccc(F)cc2)c1
IC90 [1]: 49 nM
Ki [2]: 0.02 nM

SMILES: N#Cc1cccc(CN2C(=O)N[C@H](CCc3ccccc3)[C@@H](O)[C@H]2Cc2ccccc2)c1
Ki [2]: 15 nM

SMILES: O=C1N[C@H](CCc2ccccc2)[C@@H](O)[C@@H](Cc2ccccc2)N1Cc1ccc2[nH]ncc2c1
IC90 [1]: 590 nM
Ki [2]: 1.2 nM

SMILES: Nc1noc2ccc(CN3C(=O)N(Cc4ccc5onc(N)c5c4)[C@H](Cc4ccccc4)[C@H](O)[C@H]3CCc3ccccc3)cc12
IC90 [1]: 132 nM
Ki [2]: 0.41 nM

SMILES: O=C1N[C@H](CCc2ccccc2)[C@@H](O)[C@@H](Cc2ccccc2)N1Cc1cccc(O)c1
IC90 [1]: 4800 nM
Ki [2]: 2.6 nM

SMILES: O=C1N[C@H](Cc2ccccc2)[C@H](O)[C@@H](CCc2ccccc2)N1Cc1ccc2[nH]ncc2c1
Ki [2]: 44 nM

SMILES: N#Cc1cc(CN2C(=O)N(Cc3ccccc3)[C@H](CCc3ccccc3)[C@@H](O)[C@H]2Cc2ccccc2)ccc1F
Ki [2]: 40 nM

IC90 [1]: 36 nM
SMILES: Nc1cc(CN2C(=O)N(Cc3ccc(F)c(N)c3)[C@H](Cc3ccccc3)[C@H](O)[C@H]2CCc2ccccc2)ccc1F

IC90 [1]: 38 nM
Cmax [3]: 830 nM
SMILES: O=C1N(Cc2cccc(CO)c2)[C@H](Cc2ccccc2)[C@H](O)[C@@H](O)[C@@H](Cc2ccccc2)N1Cc1cccc(CO)c1

SMILES: Nc1[nH]nc2ccc(CN3C(=O)N(Cc4ccccc4)[C@H](Cc4ccccc4)[C@H](O)[C@H]3CCc3ccccc3)cc12
IC90 [1]: 71 nM
Ki [2]: 0.65 nM

Cmax [3]: 500 nM
SMILES: CC(=O)c1cccc(CN2C(=O)N(Cc3cccc(C(C)=O)c3)[C@H](Cc3ccccc3)[C@H](O)[C@@H](O)[C@H]2Cc2ccccc2)c1

SMILES: NC(=O)c1cccc(CN2C(=O)N(Cc3cccc(C(N)=O)c3)[C@H](Cc3ccc(F)c(F)c3)[C@H](O)[C@H]2CCc2ccc(F)c(F)c2)c1
IC90 [1]: 90 nM
Ki [2]: 0.15 nM

SMILES: O=C1N(Cc2ccc3ccccc3c2)[C@H](/C=C/c2ccccc2)[C@@H](O)[C@@H](Cc2ccccc2)N1Cc1ccc2ccccc2c1
Ki [2]: 280 nM

IC90 [1]: 54 nM
Cmax [3]: 810 nM
SMILES: O=C1N(Cc2cccc(O)c2)[C@H](Cc2ccccc2)[C@H](O)[C@@H](O)[C@@H](Cc2ccccc2)N1Cc1cccc(O)c1

SMILES: N/C(=N\O)c1cc(CN2C(=O)N[C@H](CCc3ccccc3)[C@@H](O)[C@H]2Cc2ccccc2)ccc1F
IC90 [1]: 3780 nM
Ki [2]: 1.4 nM

SMILES: N/C(=N\O)c1cccc(CN2C(=O)N3C(Cc4ccccc4)[C@@H]3[C@@H](O)[C@H]2Cc2ccccc2)c1 (some centres undefined)
Ki [2]: 12 nM

SMILES: N=C(NO)c1cc(CN2C(=O)N(Cc3ccc(F)c(C(=N)NO)c3)[C@H](Cc3ccccc3)[C@H](O)[C@H]2CCc2ccccc2)ccc1F
IC90 [1]: 51 nM
Ki [2]: 0.06 nM

SMILES: Nc1cccc(CN2C(=O)N[C@H](CCc3ccccc3)[C@@H](O)[C@H]2Cc2ccccc2)c1
IC90 [1]: 4330 nM
Ki [2]: 6.2 nM

SMILES: NC(=O)c1cccc(CN2C(=O)N(Cc3cccc(C(N)=O)c3)[C@H](Cc3ccccc3)[C@H](O)[C@H]2CCc2ccccc2)c1
Ki [2]: 0.09 nM

SMILES: O=C1N(Cc2cccc(CO)c2)[C@H]([C@@H](Br)Cc2ccccc2)[C@@H](O)[C@@H](Cc2ccccc2)N1Cc1cccc(CO)c1
IC90 [1]: 2100 nM
Ki [2]: 11 nM

SMILES: N/C(=N\O)c1cccc(CN2C(=O)N(Cc3cccc(N)c3)[C@H](Cc3ccccc3)[C@H](O)[C@H]2CCc2ccccc2)c1
IC90 [1]: 17 nM
Ki [2]: 0.02 nM

SMILES: Nc1cccc(CN2C(=O)N(Cc3ccc4[nH]ncc4c3)[C@H](CCc3ccccc3)[C@@H](O)[C@H]2Cc2ccccc2)c1
IC90 [1]: 16 nM
Ki [2]: 0.1 nM

SMILES: N#Cc1cc(CN2C(=O)N(Cc3ccc(F)c(C#N)c3)[C@H](Cc3ccccc3)[C@H](O)[C@H]2CCc2ccccc2)ccc1F
Ki [2]: 230 nM

SMILES: O=C(O)c1cccc(CN2C(=O)N(Cc3cccc(C(=O)O)c3)[C@H](Cc3ccccc3)[C@H](O)[C@H]2CCc2ccccc2)c1
Ki [2]: 0.87 nM

SMILES: O=C1N(Cc2ccccc2)[C@H]([C@@H](Br)Cc2ccccc2)[C@@H](O)[C@@H](Cc2ccccc2)N1Cc1ccccc1
Ki [2]: 185 nM

SMILES: O=C1N(Cc2ccccc2)[C@H](/C=C/c2ccccc2)[C@@H](O)[C@@H](Cc2ccccc2)N1Cc1ccccc1
Ki [2]: 460 nM

SMILES: NC(=O)c1cccc(CN2C(=O)N3C(Cc4ccccc4)[C@@H]3[C@@H](O)[C@H]2Cc2ccccc2)c1 (some centres undefined)
Ki [2]: 320 nM

SMILES: Nc1[nH]nc2ccc(CN3C(=O)N(Cc4ccccc4)[C@H](CCc4ccccc4)[C@@H](O)[C@H]3Cc3ccccc3)cc12
IC90 [1]: 126 nM
Ki [2]: 0.28 nM

SMILES: Nc1[nH]nc2ccc(CN3C(=O)N(Cc4ccc5n[nH]c(N)c5c4)[C@H](Cc4ccccc4)[C@H](O)[C@H]3CCc3ccccc3)cc12
IC90 [1]: 383 nM
Ki [2]: 0.03 nM

SMILES: N=C(NO)c1cccc(CN2C(=O)N(Cc3cccc(C(=N)NO)c3)[C@H](Cc3ccc(F)c(F)c3)[C@H](O)[C@H]2CCc2ccc(F)c(F)c2)c1
IC90 [1]: 117 nM
Ki [2]: 0.01 nM

SMILES: Nc1[nH]nc2ccc(CN3C(=O)N[C@H](CCc4ccccc4)[C@@H](O)[C@H]3Cc3ccccc3)cc12
IC90 [1]: 549 nM
Ki [2]: 0.38 nM

IC90 [1]: 2800 nM
SMILES: O=C1N(Cc2ccccc2)[C@H](CCc2ccccc2)[C@@H](O)[C@@H](Cc2ccccc2)N1Cc1ccccc1

SMILES: O=C1N(Cc2ccc3c[nH]nc3c2)[C@H](CCc2ccccc2)[C@@H](O)[C@@H](Cc2ccccc2)N1Cc1ccc2c[nH]nc2c1
IC90 [1]: 32 nM
Ki [2]: 0.06 nM

Cmax [3]: 2250 nM
SMILES: Nc1cccc(CN2C(=O)N(Cc3cccc(N)c3)[C@H](Cc3ccccc3)[C@H](O)[C@@H](O)[C@H]2Cc2ccccc2)c1 [MOZENAVIR]

SMILES: N#Cc1cccc(CN2C(=O)N(Cc3cccc(N)c3)[C@H](Cc3ccccc3)[C@H](O)[C@H]2CCc2ccccc2)c1
IC90 [1]: 565 nM
Ki [2]: 1.6 nM

IC90 [1]: 539 nM
SMILES: Nc1ccc(CN2C(=O)N(Cc3ccc(N)c(F)c3)[C@H](Cc3ccccc3)[C@H](O)[C@H]2CCc2ccccc2)cc1F

SMILES: O=C1N(Cc2ccccc2)C[C@@H](O)[C@@H](Cc2ccccc2)N1Cc1ccccc1
Ki [2]: 2400 nM

SMILES: Cc1n[nH]c2ccc(CN3C(=O)N(Cc4ccc5[nH]nc(C)c5c4)[C@H](Cc4ccccc4)[C@H](O)[C@H]3CCc3ccccc3)cc12
IC90 [1]: 18 nM
Ki [2]: 0.1 nM

SMILES: Nc1cccc(CN2C(=O)N(Cc3ccc4[nH]ncc4c3)[C@H](Cc3ccccc3)[C@H](O)[C@H]2CCc2ccccc2)c1
IC90 [1]: 13 nM
Ki [2]: 0.08 nM

SMILES: Cc1n[nH]c2ccc(CN3C(=O)N(Cc4cccc(N)c4)[C@H](Cc4ccccc4)[C@H](O)[C@H]3CCc3ccccc3)cc12
IC90 [1]: 32 nM
Ki [2]: 0.13 nM

SMILES: O=C1N(CC2CC2)[C@H](CCc2ccccc2)[C@@H](O)[C@@H](Cc2ccccc2)N1CC1CC1
Ki [2]: 9.8 nM

SMILES: O=C1N[C@H](Cc2ccccc2)[C@H](O)[C@H]2C(Cc3ccccc3)N12 (some centres undefined)
Ki [2]: 3000 nM

SMILES: NC(=O)c1cccc(CN2C(=O)N[C@H](CCc3ccccc3)[C@@H](O)[C@H]2Cc2ccccc2)c1
Ki [2]: 5.6 nM

SMILES: N#Cc1cccc(CN2C(=O)N(Cc3cccc(C#N)c3)[C@H](Cc3ccc(F)cc3)[C@H](O)[C@H]2CCc2ccc(F)cc2)c1
IC90 [1]: 1560 nM
Ki [2]: 14 nM

SMILES: N#Cc1cc(CN2C(=O)N[C@H](CCc3ccccc3)[C@@H](O)[C@H]2Cc2ccccc2)ccc1F
Ki [2]: 110 nM

SMILES: O=C1[C@@H](CCc2ccccc2)N(Cc2ccccc2)C(=O)N(Cc2ccccc2)[C@@H]1Cc1ccccc1
Ki [2]: 1500 nM

IC90 [1]: 490 nM
SMILES: NC(=O)c1cc(CN2C(=O)N(Cc3ccc(F)c(C(N)=O)c3)[C@H](Cc3ccccc3)[C@H](O)[C@H]2CCc2ccccc2)ccc1F

SMILES: Nc1cccc(CN2C(=O)N[C@H](Cc3ccccc3)[C@H](O)[C@H]2CCc2ccccc2)c1
Ki [2]: 157 nM

SMILES: N/C(=N\O)c1cccc(CN2C(=O)N(CC3CC3)[C@H](CCc3ccccc3)[C@@H](O)[C@H]2Cc2ccccc2)c1
IC90 [1]: 36 nM
Ki [2]: 0.48 nM

IC90 [1]: 328 nM
SMILES: CNc1cccc(CN2C(=O)N(Cc3cccc(NC)c3)[C@H](Cc3ccccc3)[C@H](O)[C@H]2CCc2ccccc2)c1

SMILES: Nc1cccc(CN2C(=O)N(Cc3ccc4[nH]nc(N)c4c3)[C@H](CCc3ccccc3)[C@@H](O)[C@H]2Cc2ccccc2)c1
IC90 [1]: 53 nM
Ki [2]: 0.1 nM
